From ChEMBL document CHEMBL1145117, “Structures and cytotoxic properties of trichoverroids and their macrolide analogues produced by saltwater culture of Myrothecium verrucaria” (J Med Chem, 2003)
pIC50: −log10 of the molar value.

What was measured:
[1] = system: COLO 205; assay: In vitro antitumor activity against colon COLO 205 tumor cell lines; format: functional, cell-based, Homo sapiens; details: colo 205
[2] = system: A549; assay: In vitro antitumor activity against NSCL A549/ATCC tumor cell lines; format: functional, cell-based, Homo sapiens; details: a549
[3] = system: SK-MEL-2; assay: In vitro antitumor activity against melanoma SK-MEL-2 tumor cell lines; format: functional, cell-based, Homo sapiens; details: sk-mel-2
[4] = system: MDA-MB-435; assay: In vitro antitumor activity against breast MDA-MB-435 tumor cell lines; format: functional, cell-based, Homo sapiens; details: mda-mb-435
[5] = system: MCF7; assay: In vitro antitumor activity against breast MCF-7 tumor cell lines; format: functional, cell-based, Homo sapiens; details: mcf7
[6] = system: UACC-62; assay: In vitro antitumor activity against melanoma UACC-62 tumor cell lines; format: functional, cell-based, Homo sapiens; details: uacc-62
[7] = species: Homo sapiens; assay: Concentration giving 500 zone units against H116 colon tumor cell lines; format: functional
Summary of the method: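 Disk diffusion soft agar colony formation assay on human H116 colon tumor cells. Each sample was applied to a disk as 15 µL, and activity was read as zone units. The value is the sample concentration that gave 500 zone units.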

[8] = system: HCT-15; assay: In vitro antitumor activity against colon HCT-15 tumor cell lines; format: functional, cell-based, Homo sapiens; details: hct-15
[9] = system: NCI-H522; assay: In vitro antitumor activity against NSCL NCI-H522 tumor cell lines; format: functional, cell-based, Homo sapiens; details: nci-h522
[10] = system: HCT-116; assay: In vitro antitumor activity against colon HCT116 tumor cell lines; format: functional, cell-based, Homo sapiens; details: hct-116
[11] = system: HL-60; assay: In vitro antitumor activity against leukemia HL-60(TB) tumor cell lines; format: functional, cell-based, Homo sapiens; details: hl-60
[12] = system: RXF 393; assay: In vitro antitumor activity against renal RXF 393 tumor cell lines; format: functional, cell-based, Homo sapiens; details: rxf 393
[13] = system: A498; assay: In vitro antitumor activity against renal A498 tumor cell lines; format: functional, cell-based, Homo sapiens; details: a498
[14] = system: NCI-H226; assay: In vitro antitumor activity against NSCL NCI-H226 tumor cell lines; format: functional, cell-based, Homo sapiens; details: nci-h226
[15] = system: CCRF-CEM; assay: In vitro antitumor activity against leukemia CCRF-CEM tumor cell lines; format: functional, cell-based, Homo sapiens; details: ccrf-cem
[16] = system: MDA-N; assay: In vitro antitumor activity against breast MDA-N tumor cell lines; format: functional, cell-based, Homo sapiens; details: mda-n
[17] = system: MOLT-4; assay: In vitro antitumor activity against leukemia MOLT-4 tumor cell lines; format: functional, cell-based, Homo sapiens; details: molt-4
[18] = system: M14; assay: In vitro antitumor activity against melanoma M14 tumor cell lines; format: functional, cell-based, Homo sapiens; details: m14
[19] = system: 786-0; assay: In vitro antitumor activity against renal 786-0 tumor cell lines; format: functional, cell-based, Homo sapiens

**Q.** What does the source list for `CC1=C[C@H]2O[C@@H]3[C@H](O)[C@H]4OC(=O)/C=C\C=C\[C@H]([C@H](C)O)OCC/C(C)=C/C(=O)OC[C@@]2(CC1)[C@]4(C)[C@]31CO1` [RORIDIN L]?
**A.** pIC50 [1]: 7.89; pIC50 [2]: < 5.00; pIC50 [3]: 7.62; pIC50 [4]: 7.70; pIC50 [5]: < 5.00; pIC50 [6]: 7.74; Concentration [7]: 1.3 µg/mL; pIC50 [8]: < 5.00; pIC50 [9]: 7.68; pIC50 [10]: < 5.00; pIC50 [11]: < 5.00; pIC50 [12]: < 5.00; pIC50 [13]: 7.72; pIC50 [14]: 7.04; pIC50 [15]: < 5.00; pIC50 [16]: 7.68; pIC50 [17]: < 5.00; pIC50 [18]: 7.62

**Q.** With `CC1=C[C@H]2O[C@@H]3[C@H](O)[C@H]4OC(=O)/C=C\C=C\[C@@H]5O[C@H](C/C(C)=C/C(=O)OC[C@@]2(CC1)[C@]4(C)[C@]31CO1)O[C@H]5C` [RORIDIN M] as the compound, how does the pIC50 [2] read?
**A.** < 5.00

**Q.** What about the pIC50 [3] of the same compound?
**A.** 6.59

**Q.** What about the pIC50 [4] of the same compound?
**A.** 6.86

**Q.** What about the pIC50 [5] of the same compound?
**A.** < 5.00

**Q.** And the pIC50 [6]?
**A.** 6.39

**Q.** And the Concentration [7]?
**A.** 41 µg/mL

**Q.** What about the pIC50 [8] of the same compound?
**A.** 6.32

**Q.** What about the pIC50 [9] of the same compound?
**A.** 7.59

**Q.** What about the pIC50 [10] of the same compound?
**A.** 7.12

**Q.** And the pIC50 [11]?
**A.** < 5.00

**Q.** And the pIC50 [12]?
**A.** 5.66

**Q.** What about the pIC50 [19] of the same compound?
**A.** < 5.00

**Q.** What about the pIC50 [13] of the same compound?
**A.** 6.23

**Q.** What about the pIC50 [14] of the same compound?
**A.** 6.80

**Q.** What about the pIC50 [15] of the same compound?
**A.** < 5.00

**Q.** What about the pIC50 [16] of the same compound?
**A.** 7.08

**Q.** What about the pIC50 [17] of the same compound?
**A.** < 5.00

**Q.** What about the pIC50 [18] of the same compound?
**A.** 7.12

**Q.** What does the source list for `CC1=C[C@H]2OC3C[C@@H](OC(=O)/C=C\C=C\[C@H](O)[C@H](C)O)[C@](C)([C@@]2(COC(=O)/C=C(\C)CCO)CC1)[C@]31CO1` [TRICHOVERRIN A]?
**A.** pIC50 [1]: 5.88; pIC50 [2]: 5.26; pIC50 [3]: 5.12; pIC50 [4]: 5.57; pIC50 [5]: < 5.00; pIC50 [6]: < 5.00; Concentration [7]: 163 µg/mL; pIC50 [8]: < 5.00; pIC50 [9]: 6.03; pIC50 [10]: < 5.00; pIC50 [11]: < 5.00; pIC50 [12]: < 5.00; pIC50 [19]: < 5.00; pIC50 [13]: 5.16; pIC50 [14]: 5.08; pIC50 [15]: < 5.00; pIC50 [16]: 5.11; pIC50 [17]: < 5.00; pIC50 [18]: 5.10

**Q.** With `CC1=C[C@H]2OC3C[C@@H](OC(=O)/C=C\C=C\[C@H](O)[C@@H](C)O)[C@](C)([C@@]2(COC(=O)/C=C(\C)CCO)CC1)[C@]31CO1` [TRICHOVERRIN B] as the compound, how does the pIC50 [1] read?
**A.** 5.40

**Q.** What about the pIC50 [2] of the same compound?
**A.** 5.21

**Q.** What about the pIC50 [3] of the same compound?
**A.** 5.05

**Q.** And the pIC50 [4]?
**A.** 5.26

**Q.** What about the pIC50 [5] of the same compound?
**A.** < 5.00

**Q.** And the pIC50 [6]?
**A.** < 5.00

**Q.** What about the Concentration [7] of the same compound?
**A.** 175 µg/mL

**Q.** And the pIC50 [8]?
**A.** < 5.00

**Q.** And the pIC50 [9]?
**A.** 6.04

**Q.** What about the pIC50 [10] of the same compound?
**A.** < 5.00

**Q.** And the pIC50 [11]?
**A.** < 5.00

**Q.** And the pIC50 [12]?
**A.** < 5.00

**Q.** And the pIC50 [19]?
**A.** < 5.00

**Q.** And the pIC50 [13]?
**A.** 5.09

**Q.** And the pIC50 [14]?
**A.** 5.16

**Q.** What about the pIC50 [15] of the same compound?
**A.** < 5.00

**Q.** And the pIC50 [16]?
**A.** < 5.00

**Q.** And the pIC50 [17]?
**A.** < 5.00

**Q.** What about the pIC50 [18] of the same compound?
**A.** 5.15

**Q.** How did the pIC50 [1] turn out when `CC1=C[C@H]2O[C@@H]3C[C@H]4OC(=O)/C=C\C=C\C(=O)OCC[C@@H](C)[C@H](O)C(=O)OC[C@@]2(CC1)[C@]4(C)[C@]31CO1` [VERRUCARIN A] was run?
**A.** > 9.00

**Q.** And the pIC50 [2]?
**A.** < 5.00

**Q.** What about the pIC50 [3] of the same compound?
**A.** 8.10

**Q.** And the pIC50 [4]?
**A.** 8.40

**Q.** And the pIC50 [5]?
**A.** 5.92

**Q.** What about the pIC50 [6] of the same compound?
**A.** 8.30

**Q.** What about the Concentration [7] of the same compound?
**A.** 0.78 µg/mL

**Q.** What about the pIC50 [8] of the same compound?
**A.** 5.09

**Q.** What about the pIC50 [9] of the same compound?
**A.** > 9.00

**Q.** What about the pIC50 [10] of the same compound?
**A.** < 5.00

**Q.** What about the pIC50 [11] of the same compound?
**A.** < 5.00

**Q.** What about the pIC50 [12] of the same compound?
**A.** < 5.00

**Q.** What about the pIC50 [13] of the same compound?
**A.** 8.52

**Q.** What about the pIC50 [14] of the same compound?
**A.** 8.40

**Q.** What about the pIC50 [15] of the same compound?
**A.** < 5.00

**Q.** What about the pIC50 [16] of the same compound?
**A.** 7.09

**Q.** And the pIC50 [17]?
**A.** < 5.00

**Q.** And the pIC50 [18]?
**A.** > 9.00

**Q.** `CC1=C[C@H]2O[C@@H]3[C@H](O)[C@H]4OC(=O)/C=C\C=C\C(=O)OCC/C(C)=C/C(=O)OC[C@@]2(CC1)[C@]4(C)[C@]31CO1` [VERRUCARRIN M] was tested. Which pIC50 [1] did it give?
**A.** 8.15

**Q.** What about the pIC50 [3] of the same compound?
**A.** 7.43

**Q.** What about the pIC50 [4] of the same compound?
**A.** 7.85

**Q.** And the pIC50 [5]?
**A.** < 5.00

**Q.** And the pIC50 [6]?
**A.** 7.24

**Q.** What about the Concentration [7] of the same compound?
**A.** 30 µg/mL

**Q.** And the pIC50 [8]?
**A.** 7.14

**Q.** And the pIC50 [9]?
**A.** > 9.00

**Q.** What about the pIC50 [11] of the same compound?
**A.** < 5.00

**Q.** What about the pIC50 [12] of the same compound?
**A.** 7.08

**Q.** And the pIC50 [19]?
**A.** < 5.00

**Q.** What about the pIC50 [13] of the same compound?
**A.** 7.28

**Q.** And the pIC50 [14]?
**A.** 7.48

**Q.** What about the pIC50 [15] of the same compound?
**A.** < 5.00

**Q.** What about the pIC50 [16] of the same compound?
**A.** 7.85

**Q.** And the pIC50 [17]?
**A.** < 5.00

**Q.** What about the pIC50 [18] of the same compound?
**A.** 8.10
